Experimental data: PMC7305985 (Molecular cell, 2020)

Assays:
[1] = test system: KAP1 target genes in HCT116 (CDK9 inhibition); assay: RT-qPCR of KAP1 target genes after flavopiridol treatment; format: cell-based; settings: HCT116, 1 μM, 2 and 4 hr; relative to DMSO, normalized to U6, n=3; Figure 2M
[2] = test system: SMAD2; assay: AP / IP / co-IP from HCT116 nuclear extracts: SMAD2; format: binding; settings: Figures 3G–3I, 6B
Outline: (§1)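 Tagged proteins were expressed in HCT116 cells by transfection for 48 hr. Nuclei were released by hypotonic swelling and 27-gauge needle lysis, then extracted for 45 min at 4°C in buffer C brought to 420 mM NaCl. Chromatin was digested with MNase (5 mM CaCl2, 10 min, 37°C). Clarified extract was bound to StrepTactin agarose for 2 hr at 4°C, washed 4X and eluted with desthiobiotin. Blots loaded 1% input.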

[3] = test system: CDK9; assay: Co-IP from HCT116 nuclear extracts: CDK9; format: binding; settings: Figure 6B
Outline: as §1

[4] = test system: CDK9 at KAP1 target gene promoters; assay: ChIP-qPCR of CDK9 after reconstitution; format: cell-based; settings: shKAP1 HCT116 reconstituted, n=3, Figure 6F
Outline: (§2)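 shKAP1 HCT116 cells were transfected with 1 µg epitope-tagged plasmid (PolyJet) and harvested after 48 hr. Cells were crosslinked in 0.5% formaldehyde (10 min, room temperature), quenched with 150 mM glycine and lysed in Farnham buffer at 10×10^6 cells/mL. Beads were washed in RIPA, low-salt, high-salt (500 mM NaCl), LiCl and TE buffers, eluted in NaHCO3/SDS (30 min, 65°C) and de-crosslinked with proteinase K (4 hr, 65°C), then read by qPCR.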

[5] = test system: KAP1 target gene promoters; assay: FLAG ChIP-qPCR of reconstituted KAP1 proteins; format: cell-based; settings: shKAP1 HCT116, FLAG ChIP-qPCR, % Input, n=3, Figures 5I, 6F
Outline: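 Epitope-tagged KAP1 was re-expressed in shKAP1 HCT116 cells by 1 µg plasmid transfection over 48 hr. Anti-FLAG ChIP used 0.5% formaldehyde crosslinking (10 min) and 150 mM glycine quench. Beads were washed 4 times with each of RIPA, low-salt, high-salt, LiCl and TE buffers. Elution was 30 min at 65°C, de-crosslinking 4 hr at 65°C with proteinase K, and read-out was qPCR.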

[6] = test system: KAP1 target genes in shKAP1 HCT116 cells; assay: Reconstitution assay, RT-qPCR of KAP1 target genes; format: cell-based
[7] = test system: Pol II (RPB1); assay: AP / IP / co-IP from HCT116 nuclear extracts: Pol II; format: binding; settings: MNase, endogenous IP, Figures 2C, 2D, 6B
Outline: as §1

[8] = test system: SMAD2 at KAP1 target gene promoters; assay: ChIP-qPCR of SMAD2 after reconstitution; format: cell-based; settings: shKAP1 HCT116 reconstituted, n=3, Figure 6F
Outline: as §2

[9] = test system: Pol II at KAP1 target gene promoters; assay: ChIP-qPCR of Pol II after reconstitution; format: cell-based; settings: shKAP1 HCT116 reconstituted, n=3, Figure 6F
Outline: as §2

Compound | expression of KAP1 target genes after flavopiridol [1] | association with SMAD2 in nuclear extracts [2] | association with SMAD2 in nuclear extracts ([2]; listed as WT KAP1) | association with CDK9 in nuclear extracts [3] | promoter recruitment of CDK9 [4] | localization to KAP1 target gene promoters [5] | localization to KAP1 target gene promoters ([5]; listed as WT KAP1) | restoration of KAP1 target gene expression (WT and point mutants) ([6]; shKAP1 HCT116, 48 hr, relative to shNT+GFP, normalized to RPL19, n=3, Figure 5H) | restored expression of all tested genes over GFP-expressing cells ([6]; shKAP1 HCT116, n=3, Figure 6E) | association with Pol II in nuclear extracts [7] | promoter recruitment of SMAD2 [8] | promoter recruitment of Pol II [9]
CN1CC[C@H](c2c(O)cc(O)c3c(=O)cc(-c4ccccc4Cl)oc23)[C@H](O)C1 [flavopiridol, Flavopiridol] | dampened expression of KAP1 target genes | – | – | – | – | – | – | – | – | – | – | –
KAP1: wild-type KAP1, STREP- or FLAG-tagged | – | interactions between ectopically expressed and endogenous proteins | associates with all three factors | associates with all three factors | facilitate recruitment of Pol II and CDK9 | able to localize to both C1 (SMAD2+) and C2/C3 (SMAD2-) gene promoters | localized to all tested gene promoters | restored KAP1 target gene expression | ~ 2 fold | co-purifies with both ectopically expressed and endogenous KAP1 | only facilitated SMAD2 recruitment to C1 (SMAD2+) gene promoters | facilitate recruitment of Pol II and CDK9
